# Measurements as given in ChEMBL document CHEMBL3822447, “4-(1,2-diarylbut-1-en-1-yl)isobutyranilide derivatives as inhibitors of topoisomerase II” (2016).
# The source made the active and inactive calls. No cut-off for these calls is given here.
# Legend:
# [1] = test system: MCF7; assay: Cytotoxicity against human MCF7 cells assessed as cell growth inhibition after 72 hrs by trypan blue assay; assay type: functional; conditions: MCF7, 72 h
# Method in brief: (§1)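 HeLa (F-12 HAM) and MCF-7 (DMEM) kept in medium with 10% heat-inactivated FCS plus antibiotics; 4-5×10^4 cells/well seeded, compounds added after 24 h at various concentrations, then 72 h more. Viable cells counted by trypan blue; GI50 is the concentration giving 50% fewer cells than control. Mean ± SD from at least three independent experiments.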
# [2] = test system: HeLa; assay: Cytotoxicity against human HeLa cells assessed as cell growth inhibition after 72 hrs by trypan blue assay; assay type: functional; method in brief: as §1
# [3] = test system: A2780; assay: Cytotoxicity against human A2780 cells assessed as cell growth inhibition after 72 hrs by MTS assay; assay type: functional; conditions: A2780, 72 h
# Method in brief: (§2)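 Cells grown in RPMI1640 with 10% FBS and 2 mM glutamine at 37°C, 5% CO2; plated at 15 000 cells/mL, treated with compounds 72 h after plating, and survival read by MTS after a further 72 h; dose-response curves plotted.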
# [4] = Cytotoxicity against human OVCAR5 cells assessed as cell growth inhibition after 72 hrs by MTS assay; assay type: functional; conditions: OVCAR-5, 72 h; method in brief: as §2
# [5] = molecular target: DNA topoisomerase 2-alpha (Homo sapiens) (UniProt P11388); assay: Poisoning activity at human recombinant topoisomerase 2 alpha using supercoiled pBR322 plasmid DNA as substrate assessed as stabilization of covalent DNA-enzyme complex at 50 uM after 60 mins by electrophoretic analysis
# Chain of DNA topoisomerase 2-alpha (Homo sapiens) (P11388 whole entry): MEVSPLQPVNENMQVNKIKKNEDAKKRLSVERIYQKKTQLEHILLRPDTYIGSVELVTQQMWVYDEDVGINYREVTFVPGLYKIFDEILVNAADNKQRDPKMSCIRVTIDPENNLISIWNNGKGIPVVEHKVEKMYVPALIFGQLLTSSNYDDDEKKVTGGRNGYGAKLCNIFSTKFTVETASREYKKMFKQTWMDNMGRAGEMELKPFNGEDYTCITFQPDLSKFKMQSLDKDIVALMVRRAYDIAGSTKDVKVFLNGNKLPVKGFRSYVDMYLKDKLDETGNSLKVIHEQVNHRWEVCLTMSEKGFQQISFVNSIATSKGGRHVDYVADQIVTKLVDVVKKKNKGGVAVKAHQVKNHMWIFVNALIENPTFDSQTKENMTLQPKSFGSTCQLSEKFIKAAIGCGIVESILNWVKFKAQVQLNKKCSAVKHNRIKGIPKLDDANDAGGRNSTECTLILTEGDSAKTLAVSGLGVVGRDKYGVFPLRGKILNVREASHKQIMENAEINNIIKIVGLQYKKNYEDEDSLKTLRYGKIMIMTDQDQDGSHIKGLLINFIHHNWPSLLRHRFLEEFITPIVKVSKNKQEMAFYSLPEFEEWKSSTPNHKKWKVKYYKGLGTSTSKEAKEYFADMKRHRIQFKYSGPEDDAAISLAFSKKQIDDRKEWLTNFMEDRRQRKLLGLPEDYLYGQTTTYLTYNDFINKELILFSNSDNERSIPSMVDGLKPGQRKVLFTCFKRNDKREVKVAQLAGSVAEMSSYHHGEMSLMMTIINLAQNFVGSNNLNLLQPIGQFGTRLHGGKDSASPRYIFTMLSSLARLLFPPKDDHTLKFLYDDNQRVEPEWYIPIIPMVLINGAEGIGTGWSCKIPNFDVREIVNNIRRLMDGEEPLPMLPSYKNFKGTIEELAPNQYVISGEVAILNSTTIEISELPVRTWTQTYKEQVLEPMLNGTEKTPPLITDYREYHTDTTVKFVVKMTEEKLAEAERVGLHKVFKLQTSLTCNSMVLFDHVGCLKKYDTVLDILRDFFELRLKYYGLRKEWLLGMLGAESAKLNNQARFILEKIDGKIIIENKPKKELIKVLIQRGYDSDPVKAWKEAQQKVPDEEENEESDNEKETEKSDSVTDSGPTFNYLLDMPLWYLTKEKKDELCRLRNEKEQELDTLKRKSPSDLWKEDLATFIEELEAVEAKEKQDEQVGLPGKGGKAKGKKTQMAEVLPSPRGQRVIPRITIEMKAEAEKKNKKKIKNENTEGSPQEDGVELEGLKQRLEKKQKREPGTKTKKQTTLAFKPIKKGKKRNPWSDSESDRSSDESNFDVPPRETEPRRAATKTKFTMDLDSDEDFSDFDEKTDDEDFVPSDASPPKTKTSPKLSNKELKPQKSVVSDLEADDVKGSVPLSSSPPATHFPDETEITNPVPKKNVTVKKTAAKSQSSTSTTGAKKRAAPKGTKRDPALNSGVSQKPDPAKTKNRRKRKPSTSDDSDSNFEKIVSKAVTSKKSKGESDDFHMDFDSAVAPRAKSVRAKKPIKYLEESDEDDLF
# Method in brief: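 Cleavage assay: 0.25 µg supercoiled pBR322 with 10 U human recombinant topoisomerase IIα and compound, 60 min at 37°C. Stopped with SDS buffer and 50 µg/mL proteinase K for 30 min at 37°C, then resolved on 1% agarose containing 0.5 µg/mL ethidium bromide in TBE, with UV imaging.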
# [6] = test system: HeLa; assay: Induction of mitochondrial membrane depolarization in human HeLa cells at 15 uM after 28 hrs by JC-1 staining-based flow cytometric analysis (reference value: 4%); assay type: functional
# Method in brief: (§3)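 HeLa cells (2.0 x 10^5) seeded, compound added after 24 h, then incubated 28 h. Cells loaded with JC-1 working solution for 30 min at 37°C, washed twice and read in assay buffer by flow cytometry. Loss of red aggregate fluorescence scored as depolarized (JC-1 monomer) cells.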
# [7] = test system: HeLa; assay: Induction of apoptosis in human HeLa cells assessed as dead cells at 50 uM after 28 hrs by annexin V/FITC/propidium iodide staining-based flow cytometry (reference value: 1%); assay type: functional
# Method in brief: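 HeLa cells (2.0 x 10^5 per plate) seeded, grown 24 h in F-12 [HAM] with 10% heat-inactivated fetal calf serum, then exposed to test agent in complete medium for 28 h at 37 °C, 5% CO2. Cells were resuspended at 10^6 cells/mL in binding buffer and stained with annexin V-FITC plus propidium iodide for 15 min in the dark at room temperature. Read by flow cytometry.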
# [8] = molecular target: T1, DNA topoisomerase 1 (Homo sapiens) (UniProt P11387); assay: Inhibition of human recombinant topoisomerase 1-mediated relaxation of supercoiled pBR322 plasmid DNA at 100 uM after 60 mins by electrophoretic analysis
# T1 sequence (whole entry): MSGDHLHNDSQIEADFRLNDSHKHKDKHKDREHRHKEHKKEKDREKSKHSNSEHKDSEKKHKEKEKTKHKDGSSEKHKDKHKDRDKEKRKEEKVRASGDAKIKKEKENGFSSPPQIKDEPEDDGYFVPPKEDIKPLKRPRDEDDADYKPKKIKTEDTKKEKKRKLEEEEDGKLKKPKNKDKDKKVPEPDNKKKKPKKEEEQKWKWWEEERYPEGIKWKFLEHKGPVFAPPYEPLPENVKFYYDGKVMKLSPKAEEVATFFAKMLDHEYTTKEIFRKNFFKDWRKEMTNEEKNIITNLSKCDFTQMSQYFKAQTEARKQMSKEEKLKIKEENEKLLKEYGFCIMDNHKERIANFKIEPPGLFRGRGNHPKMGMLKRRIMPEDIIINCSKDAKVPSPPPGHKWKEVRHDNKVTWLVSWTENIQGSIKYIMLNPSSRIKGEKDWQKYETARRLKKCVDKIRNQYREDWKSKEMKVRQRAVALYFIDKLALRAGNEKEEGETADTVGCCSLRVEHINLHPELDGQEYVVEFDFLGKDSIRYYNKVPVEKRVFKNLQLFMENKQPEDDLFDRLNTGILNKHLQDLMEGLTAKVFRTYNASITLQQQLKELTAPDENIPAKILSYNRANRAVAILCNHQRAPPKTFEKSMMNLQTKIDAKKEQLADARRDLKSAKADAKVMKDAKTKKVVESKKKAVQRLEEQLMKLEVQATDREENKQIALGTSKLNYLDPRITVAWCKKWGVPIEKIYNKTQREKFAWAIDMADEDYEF
# Method in brief: (§4)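 Relaxation assay: 0.25 µg supercoiled pBR322 incubated with 2U human recombinant topoisomerase I and compound for 60 min at 37°C. Stopped with SDS stop buffer plus 50 µg/mL proteinase K for 30 min at 37°C, run on 1% agarose at room temperature, then stained with 1 µg/mL ethidium bromide in TAE.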
# [9] = molecular target: DNA topoisomerase 2-alpha (Homo sapiens) (UniProt P11388); assay: Inhibition of human recombinant topoisomerase 2 alpha-mediated relaxation of supercoiled pBR322 plasmid DNA at 10 to 50 uM after 60 mins by electrophoretic analysis
# Method in brief: as §4, with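 “1U” for “2U”, “IIα” for “I”, “37°C; m-AMSA reference at 10 µM.” for “37°C.”, “agarose,” for “agarose at room temperature,”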
# [10] = test system: HeLa; assay: Induction of apoptosis in human HeLa cells assessed as late apoptotic cells at 50 uM after 28 hrs by annexin V/FITC/propidium iodide staining-based flow cytometry (reference value: 1.2%); assay type: functional
# [11] = test system: HeLa; assay: Induction of mitochondrial membrane depolarization in human HeLa cells at 10 uM after 28 hrs by JC-1 staining-based flow cytometric analysis (reference value: 4%); assay type: functional; method in brief: as §3
# [12] = test system: HeLa; assay: Induction of mitochondrial membrane depolarization in human HeLa cells at 25 uM after 28 hrs by JC-1 staining-based flow cytometric analysis (reference value: 4%); assay type: functional; method in brief: as §3
# [13] = test system: HeLa; assay: Induction of apoptosis in human HeLa cells assessed as early apoptotic cells at 50 uM after 28 hrs by annexin V/FITC/propidium iodide staining-based flow cytometry (reference value: 2.6%); assay type: functional
# [14] = test system: HeLa; assay: Induction of mitochondrial membrane depolarization in human HeLa cells after 28 hrs by JC-1 staining-based flow cytometric analysis; assay type: functional, cell-based; method in brief: as §3
# [15] = test system: HeLa; assay: Induction of apoptosis in human HeLa cells assessed as viable cells at 50 uM after 28 hrs by annexin V/FITC/propidium iodide staining-based flow cytometry (reference value: 95.3%); assay type: functional; conditions: read-out: Activity
# [16] = molecular target: DNA topoisomerase 2-alpha (Homo sapiens) (UniProt P11388); assay: Inhibition of human recombinant topoisomerase 2 alpha-mediated relaxation of supercoiled pBR322 plasmid DNA at 50 to 100 uM after 60 mins by electrophoretic analysis
# Method in brief: as §4, with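 “1U” for “2U”, “IIα” for “I”, “37°C; m-AMSA reference at 10 µM.” for “37°C.”, “agarose,” for “agarose at room temperature,”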
# [17] = molecular target: DNA topoisomerase 2-alpha (Homo sapiens) (UniProt P11388); assay: Inhibition of human recombinant topoisomerase 2 alpha-mediated relaxation of supercoiled pBR322 plasmid DNA at 50 uM after 60 mins by electrophoretic analysis
# Method in brief: as §4, with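 “1U” for “2U”, “IIα” for “I”, “37°C; m-AMSA reference at 10 µM.” for “37°C.”, “agarose,” for “agarose at room temperature,”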
Compound,GI50 [1] [µM],GI50 [2] [µM],GI50 [3] [µM],GI50 [4] [µM],other results
CC/C(=C(\c1ccccc1)c1ccc(NC(=O)C(C)C)cc1)c1ccc(OCc2ccccc2)cc1,> 30,10.2,8.8,> 50,–
CC/C(=C(\c1ccccc1)c1ccc(NC(=O)C(C)C)cc1)c1ccc(Cl)cc1Cl,8.3,3.3,8.4,> 50,Activity [5]: Active
CC/C(=C(\c1ccccc1)c1ccc(NC(=O)C(C)C)cc1)c1ccc(O)cc1,8.1,3.8,3.7,8.7,–
CC/C(=C(/c1ccccc1)c1ccc(NC(=O)C(C)C)cc1)c1ccc(Cl)cc1Cl,17.5,8.2,> 50,> 50,–
CC/C(=C(/c1ccc(NC(=O)C(C)C)cc1)c1ccc(OC)cc1)c1ccc(Cl)cc1Cl,6.6,2.2,3.8,> 50,Activity [6]: 75.7%; Activity [7]: 2.1%; inhibition [8]: inactive; inhibition [9]: Active; Activity [5]: Active; Activity [10]: 21.8%; Activity [11]: 51.8%; Activity [12]: 80.3%; Activity [13]: 44.4%; Activity [14]: Dose-dependent effect; viability at 50 µM [15]: 31.7%
CC/C(=C(\c1ccccc1)c1ccc(OCCN(C)C)cc1)c1ccccc1 [TAMOXIFEN],6.5,12,30.3,32,Activity [7]: 2.7%; Activity [10]: 28%; Activity [11]: 3.9%; Activity [12]: 26.2%; Activity [13]: 29.9%; inhibition [16]: inactive; Activity [14]: Dose-dependent effect; viability at 50 µM [15]: 39.4%
CC/C(=C(\c1ccc(O)cc1)c1ccc(NC(=O)C(C)C)cc1)c1ccccc1,14.7,9.9,34,42,–
CC/C(=C(/c1ccc(NC(=O)C(C)C)cc1)c1ccc(OC)cc1)c1ccccc1,> 30,> 30,> 50,> 50,–
CC/C(=C(\c1ccc(NC(=O)C(C)C)cc1)c1ccc(OC)cc1)c1ccc(O)cc1,9,3.7,5.7,23.6,–
CC/C(=C(\c1ccccc1)c1ccc(N)cc1)c1ccccc1,> 30,> 30,> 50,> 50,–
CC/C(=C(/c1ccc(NC(=O)C(C)C)cc1)c1ccc(OC)cc1)c1ccc(O)cc1,13.6,5.8,13.6,29.3,inhibition [17]: Active
CC/C(=C(/c1ccccc1)c1ccc(NC(=O)C(C)C)cc1)c1ccc(O)cc1,8.5,5.1,4.6,12.1,inhibition [17]: Active
CC/C(=C(/c1ccc(NC(=O)C(C)C)cc1)c1ccc(OC)cc1)c1ccc(OCc2ccccc2)cc1,29,4.2,> 50,> 50,–
CC/C(=C(/c1ccc(O)cc1)c1ccc(NC(=O)C(C)C)cc1)c1ccccc1,16.4,9.9,32.6,> 50,–
CC/C(=C(\c1ccc(NC(=O)C(C)C)cc1)c1ccc(OC)cc1)c1ccc(Cl)cc1Cl,13.2,5.5,8.2,> 50,–
CC/C(=C(\c1ccc(O)cc1)c1ccc(NC(=O)C(C)C)cc1)c1ccc(Cl)cc1Cl,12.5,8.7,15.7,28.8,–
CC/C(=C(\c1ccccc1)c1ccc(NC(=O)C(C)C)cc1)c1ccccc1,> 30,> 30,> 50,> 50,–
CC/C(=C(/c1ccccc1)c1ccc(NC(=O)C(C)C)cc1)c1ccccc1,> 30,28.1,31.6,> 50,–
CC/C(=C(\c1ccc(NC(=O)C(C)C)cc1)c1ccc(OC)cc1)c1ccccc1,27.9,10.1,17.4,> 50,–
CC/C(=C(\c1ccc(NC(=O)C(C)C)cc1)c1ccc(OC)cc1)c1ccc(OCc2ccccc2)cc1,> 30,> 30,> 50,> 50,–
CC/C(=C(/c1ccc(O)cc1)c1ccc(NC(=O)C(C)C)cc1)c1ccc(Cl)cc1Cl,26.6,20.3,28.1,32.3,–
CC/C(=C(/c1ccccc1)c1ccc(NC(=O)C(C)C)cc1)c1ccc(OCc2ccccc2)cc1,> 30,> 30,> 50,> 50,–
